Only a selection was taken, and hits are over-represented in it overall.
UPR XBP1 act = activators of adaptive arm of unfolded protein response (XBP1). CHO-XBP1 luciferase reporter, IRE1-XBP1 UPR activation, luminescence; percent of tunicamycin response, DMSO as zero. activation, % at 20 µM. actives 0.33% (n = 330,000). AID 463104;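 active = versus positive control, 20 µM dose yields 30% or more activation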
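Material: CHO cell line with stable XBP1 luciferase reporter; buffer or medium: F12 medium containing 10% fetal bovine serum; compound: single point, 20 µM final compound, 1% DMSO; incubation: 6 h treatment, 37 °C; measured by: glow luminescence from Steady-Glo reagent; evaluation: activation, % of tunicamycin; control set: tunicamycin high, DMSO low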
Bfl-1 A1 inh = inhibitors of the anti-apoptotic protein A1, read as caspase activation | actives 0.066% (n = 330,000) | MEF A1-2A-BIM cells, Caspase-Glo 3/7 luminescence, 3 h; percent of clofoctol response, vehicle zero | caspase activation, % (concentration not given with the values);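 active = over half of replicate activation scores above 10%, or exactly half above 10 with the replicate mean above 10; inconclusive = replicate mean below 10 yet half the replicates above 10; inactive = over half of replicates below 10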
CHOP UPR activ = activators of apoptotic arm of unfolded protein response (CHOP); CHO-CHOP luciferase reporter, UPR activation, luminescence; percent of tunicamycin response over DMSO baseline; activation, % at 10 µM; AID 449763; actives 0.34% (n = 330,000);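 active = at 10 µM dose, activation of 40% or more, normalized to positive control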
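Evaluation: % reporter activation, DMSO baseline versus tunicamycin full activation; System: CHO-CHOP luciferase reporter cell line; Input: 500 cells/well; Incubation: 6 h compound treatment, 37 °C; Measured by: Steady-Glo luciferase luminescence; Dosing: one dose, 10 µM in 0.5% DMSO; Buffer or medium: F12 medium, 10% FBS; Benchmarks: positive tunicamycin 10 µg/mL, negative DMSO alone.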
CHOP inhibitor = blocks CHOP induction under ER stress | actives 3.8% (n = 220,000) | CHO-K1 CHOP-promoter luciferase, tunicamycin-induced, 15-18 h | AID 2732 | inhibition, % at 10 µM;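 active = compounds that reduced the stress-induced luciferase reporter signal by more than about 70% of percent inhibition, limit read from the data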
CHOP confirm = confirmation of CHOP induction inhibitors. actives 45% (n = 2,100). shares compounds with CHOP inhibitor. inhibition, % at 10 µM. CHO-CHOP promoter luciferase reporter, tunicamycin-induced, luminescence;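 active = mean of three repeat readings of reporter signal inhibition above a set limit, cut at about 70% in these data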
Each line names hits and unclear results; the compound was inactive in the other large screens (follow-up assays come after a bar, where shown); ! = repeats disagree.

CCOc1ccc(/C=N/NC(=O)Cc2csc(Nc3cccc(C(F)(F)F)c3)n2)cc1	CHOP inhibitor 106 | CHOP confirm inactive
CCOC(=O)c1c(C)[nH]c(C(=O)OCC(=O)Nc2cc(C)ccc2OC)c1C	none
O=C(NCc1ccccc1)c1cc(-c2ccncc2)nc2ccc(S(=O)(=O)N3CCOCC3)cc12	CHOP inhibitor 103 | CHOP confirm 108
O=Nc1ccc(O)c2ncccc12	CHOP inhibitor 106 | CHOP confirm 108
Cc1ccc(NC(=O)Nc2nnc(-c3ccncc3)s2)cc1C	Bfl-1 A1 inh inconclusive, CHOP inhibitor 104 | CHOP confirm inactive
O=C(Cc1ccccc1)c1nnc(-c2ccccc2)o1	none
O=c1c(Cl)c(Cl)cnn1Cc1nnc(-c2ccccc2Br)o1	CHOP inhibitor 104 (no result: Bfl-1 A1 inh) | CHOP confirm 122
CCCc1nn(-c2ccccc2)c2c1C(c1cccs1)C(C#N)=C(N)O2 (stereo not given)	CHOP inhibitor 108 | CHOP confirm inactive
N#CCc1nn2c(-c3ccccc3)ccnc2c1C#N	none (no result: CHOP inhibitor)
CC(=O)C1=C(C)NC(SCC(=O)c2ccc(-c3ccccc3)cc2)=C(C#N)C1c1cccnc1 (stereo not given)	CHOP inhibitor 97 | CHOP confirm inactive
Cc1cc(C)n(CC(=O)Nc2ccc(N3CCOCC3)c(Cl)c2)c(=O)c1C#N	none (no result: CHOP inhibitor)
O=C(CNC(=O)c1ccc(Cl)cc1)N/N=C/C=C/c1ccccc1	CHOP inhibitor 99 | CHOP confirm inactive
Cc1ccc(/C=C/C2=NN(Cc3ccccc3)C(=O)CC2)cc1	none
CCOc1cc(/C=N/NC(=O)Cc2ccc(C(F)(F)F)cc2[N+](=O)[O-])c(Br)cc1OC	CHOP inhibitor 101 | CHOP confirm 100
Cc1sc2nc(CSc3ccccc3)nc(N3CCC(C(N)=O)CC3)c2c1C	none
COc1cccc(C(=O)NNC(=O)c2ccccc2)c1	none (no result: CHOP inhibitor)
CCCc1cc(C(=O)N(C2CCCCC2)C2CCCCC2)no1	CHOP inhibitor 100 | CHOP confirm 89
Nc1ncnc2c1ncn2[C@@H]1O[C@H](CNCc2ccc(OCC(=O)Nc3nccs3)cc2)[C@@H](O)[C@H]1O	none (no result: CHOP inhibitor)
CC(Sc1nnc(-c2ccccc2)c(-c2ccccc2)n1)C(=O)NCC1CCCO1 (stereo not given)	none (no result: CHOP inhibitor)
COc1cc2c(cc1OC)-c1cc(=Nc3c(C)cc(C)cc3C)n(C)c(=O)n1CC2	none (no result: UPR XBP1 act, Bfl-1 A1 inh, CHOP UPR activ)
O=C(O)c1cc([N+](=O)[O-])c(Sc2nc3ccccc3[nH]2)c([N+](=O)[O-])c1	none (no result: CHOP inhibitor)
Cc1c(CN2CCC(CO)(CCOc3ccccc3)CC2)[nH]c2c(Cl)cccc12	CHOP inhibitor 105 | CHOP confirm 71
CC(C)(C)c1ccc(C2CC2C(=O)N/N=C\c2ccc[nH]2)cc1 (stereo not given)	CHOP inhibitor 105 | CHOP confirm 95
COCCn1c(=NC(=O)/C=C/c2cccs2)sc2cc(NC(C)=O)ccc21	CHOP inhibitor 105 | CHOP confirm 79
Cc1nn(C)c(C)c1NC(=O)CSc1nc(C2CC2)nc2c1cnn2-c1ccccc1	CHOP inhibitor 102 | CHOP confirm inactive
O=C(c1ccc(Cl)cc1)c1c[nH]c(C(=O)NNc2cccc(Cl)n2)c1	CHOP inhibitor 100 | CHOP confirm 96
COc1cccc(Nc2ncnc3onc(-c4ccccc4OC)c23)c1	none (no result: CHOP inhibitor)
CCc1nc(NCC(C)C)c(C#N)c2c1COC(C)(C)C2	CHOP inhibitor 108 | CHOP confirm 71
CCN(CC)c1ccc2cc(/C(N)=N/NC(=O)c3cccs3)c(=O)oc2c1	UPR XBP1 act 93, CHOP inhibitor 102 | CHOP confirm inactive
Cc1cc(C)nc(NS(=O)(=O)c2ccc(NC(=O)c3cc(-c4ccccc4)nc4ccccc34)cc2)n1	CHOP inhibitor 102 | CHOP confirm inactive
Cc1[nH]n(-c2ccccc2)c(=O)c1N=Nc1ccccc1O	CHOP inhibitor 105 (no result: Bfl-1 A1 inh) | CHOP confirm inactive
CC(=O)Nc1cccc(NC(=O)C(=O)NCC(c2ccco2)N2CCc3ccccc32)c1 (stereo not given)	none (no result: CHOP inhibitor)
O=C1O/C(=C\c2ccccc2)c2ccccc21	none
COc1ccc2ccccc2c1CNCCN1CCOCC1	none (no result: CHOP inhibitor)
O=C(COc1ccc(Cl)cc1)Nc1ccccc1C(=O)NCc1ccco1	CHOP inhibitor 97 | CHOP confirm inactive
CC1(C)CC(CC(=O)Nc2ccc([N+](=O)[O-])cc2)C(=O)O1 (stereo not given)	none
CC(C)CC1Nc2ncnc(N3CCN(c4ccccn4)CC3)c2N(Cc2ccccc2)C1=O (stereo not given)	none (no result: CHOP inhibitor)
O=C(Nc1ccc(S(=O)(=O)N2CCOCC2)cc1)c1ccc(CN2CCc3ccccc3C2)cc1	CHOP inhibitor 101 | CHOP confirm 89
CC[C@]12c3[nH]c4cc(-c5ccco5)ccc4c3CCN1C(=O)[C@@H](CC(=O)NCCN1CCOCC1)C[C@@H]2C(=O)N1CCN(C(=O)C2CC2)CC1	none (no result: Bfl-1 A1 inh, CHOP inhibitor)
O=C(CCl)Nc1cccc(Oc2ccccc2)c1	CHOP inhibitor 107 | CHOP confirm inactive
Cc1cc(C)cc(NC(=O)C2CCCN(c3nccc(C)n3)C2)c1 (stereo not given)	none
O=C(Nc1c2c(nn1-c1ccc([N+](=O)[O-])cc1)CS(=O)(=O)C2)c1ccccc1F	none (no result: CHOP inhibitor)
Cc1cc(=O)n2c3c(sc2n1)C(=O)N(Cc1ccccc1)C3=O	CHOP inhibitor 105 | CHOP confirm inactive
N#Cc1c(N)nc(SCC(=O)C23CC4CC(CC(C4)C2)C3)c(C#N)c1-c1ccc(Cl)cc1	CHOP inhibitor 101 | CHOP confirm 83
COc1ccc(OCC(=O)NC2CCCN(Cc3ccc(Cl)cc3)C2)cc1 (stereo not given)	none (no result: CHOP inhibitor)
Cc1occc1-c1nnc(SCC(=O)Nc2nc(C(C)(C)C)cs2)o1	CHOP inhibitor 103 | CHOP confirm inactive
CC(C)COc1cccc(C(=O)N(CC(=O)Nc2ccccc2C(F)(F)F)Cc2ccco2)c1	none (no result: CHOP inhibitor)
CC(C)(C)N1C(=O)c2ccc(C(=O)Nc3ccc(O)cc3)cc2C1=O	none (no result: CHOP inhibitor)
CC(C)CN(C(=O)COC(=O)c1ccc(Br)o1)c1c(N)n(Cc2ccccc2)c(=O)[nH]c1=O	none (no result: CHOP inhibitor)
COc1ccc(-c2[nH]ncc2N=Nc2cc(C)cc(C)c2)cc1	CHOP inhibitor 104 | CHOP confirm 102
O=C(CSc1ccccn1)N1CCN(c2ncc(C(F)(F)F)cc2Cl)CC1	none
CC(C)(C)C(=O)c1no[n+]([O-])c1/C(=N/O)C(C)(C)C	CHOP inhibitor 108 | CHOP confirm 78
CCc1cccc2c(C(=O)COC(=O)c3ccccc3)c[nH]c12	none
Cc1cccc(Nc2nc(N)c([N+](=O)[O-])c(N3CCC(C)CC3)n2)c1	CHOP inhibitor 104 | CHOP confirm inactive
Cc1cccc2c1NC(=O)/C2=C\C(=O)c1cccs1	CHOP inhibitor 110 | CHOP confirm inactive
Cc1cccn2c(=O)c3cc(C(=O)NC4CCS(=O)(=O)C4)sc3nc12 (stereo not given)	none
CCC(=O)N1N=C(c2c(-c3ccccc3)c3cc(Cl)ccc3[nH]c2=O)CC1c1ccco1 (stereo not given)	CHOP inhibitor 103 | CHOP confirm 116
CNc1oc(-c2ccc(C)cc2)nc1P(=O)(c1ccccc1)c1ccccc1	CHOP inhibitor 107 | CHOP confirm inactive
COc1cc(C(=O)OCC(=O)Nc2cc(S(=O)(=O)N3CCOCC3)ccc2C)ccc1OCC(C)C	none (no result: CHOP inhibitor)

Source: PubChem BioAssay
